Structures are written as SMILES. In brackets after ≈: the same amount, converted by molar mass. Where only a bound is given, the exact number is not on record here.

What is called IC50 is the midpoint of a concentration-inhibition curve. What is called MFC is the smallest concentration meeting the test's criterion for killing the fungus. As a reminder, the MIC is the smallest concentration in the dilution series that meets the test's criterion for growth inhibition. By MBC is commonly meant the lowest tested concentration that kills the bacteria rather than only halting them.

Assay [1] deals with Candida. Briefly: Antimicrobial activity against Candida sp. IMUR4249 at 300 ug/disc. It is filed as functional. The following applies: read-out: IZ. A digest of the protocol:
(§1)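 Disc diffusion on agar plates inoculated with a standardized microbial suspension, with paper discs carrying known compound amounts. DMSO-only discs served as negative controls, and chloramphenicol, rifampicin (bacteria) or nistatin (fungi) as references. The read-out is the mean inhibition zone diameter in mm. Each run was done three times and repeated if results differed.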

The test system of assay [2] is Toxoplasma gondii. In words: Inhibition of intracellular parasite Toxoplasma gondii. It is filed as functional, organism-based. A digest of the protocol:
(§2)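 Infected Vero cultures were exposed to compound at 0.01–30 mM for 24 h, in triplicate per assay. IC50 for infected cells and intracellular parasites was derived by non-linear regression, using trypan blue exclusion.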

Assay [3] has as its system Mycolicibacterium phlei. Briefly: Antimicrobial activity against Mycobacterium phlei at 300 ug/disc. It is filed as functional. The following applies: read-out: IZ. A digest of the protocol: as §1
In assay [4] the test system is Candida albicans. Briefly: Antimicrobial activity against Candida albicans at 300 ug/disc. Format: functional. The following applies: read-out: IZ. A digest of the protocol: as §1
The test system of assay [5] is Vero. Briefly: Inhibition of uninfected african green monkey Vero cells. It is filed as cell-based. The following applies: Chlorocebus sabaeus.
Assay [6] has as its system Staphylococcus aureus. In words: Antimicrobial activity against Staphylococcus aureus at 300 ug/disc. It is filed as functional. As to conditions: read-out: IZ. The essentials: as §1
The test system of assay [7] is Toxoplasma gondii. In words: Antiparasitic activity against Toxoplasma gondii infected african green monkey Vero cells at 8 mM assessed as infected cells. It is filed as functional. A digest of the protocol:
(§3)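 Vero cells were infected with RH-strain tachyzoites (5:1 parasite:cell) for 1 h, washed with PBS, and grown 24 h at 37 °C in medium 199 with 5% FCS. Compound was then added for 24 h. Cells were fixed with Bouin's, stained with Giemsa, and at least 400 cells were counted by light microscopy for the percentage infected. Hydroxyurea and sulfadiazine served as references.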

Assay [8] relates to Toxoplasma gondii. Briefly: Antiparasitic activity against Toxoplasma gondii infected african green monkey Vero cells at 5 mM assessed as infected cells. It is filed as functional. A digest of the protocol: as §3
Assay [9] has as its system Toxoplasma gondii. In words: Antiparasitic activity against Toxoplasma gondii infected african green monkey Vero cells at 20 mM assessed as infected cells. Format: functional. A digest of the protocol:
as §3

In assay [10] the test system is Saccharomyces cerevisiae. Briefly: Antimicrobial activity against Saccharomyces cerevisiae at 300 ug/disc. Format: functional. The following applies: read-out: IZ. A digest of the protocol:
as §1

The subject of assay [11] is Toxoplasma gondii. In words: Antiparasitic activity against Toxoplasma gondii infected african green monkey Vero cells at 0.1 mM assessed as infected cells. Format: functional. The essentials: as §3
For assay [12], the system named is Toxoplasma gondii. In words: Antiparasitic activity against Toxoplasma gondii infected african green monkey Vero cells at 2 mM assessed as infected cells. It is filed as functional. A digest of the protocol: as §3
Assay [13] has as its system Escherichia coli. In words: Antimicrobial activity against Escherichia coli at 300 ug/disc. Format: functional. The following applies: read-out: IZ. A digest of the protocol: as §1
Assay [14] relates to Enterococcus faecalis. In words: Antimicrobial activity against Streptococcus faecalis at 300 ug/disc. It is filed as functional. As to conditions: read-out: IZ. The essentials:
as §1

Assay [15] deals with Toxoplasma gondii. Briefly: Inhibition of Toxoplasma gondii infected in african green monkey Vero cells. It is filed as functional, organism-based. The essentials:
as §2

Assay [16] relates to Bacillus subtilis. In words: Antimicrobial activity against Bacillus subtilis at 300 ug/disc. It is filed as functional. The following applies: read-out: IZ. A digest of the protocol: as §1
Assay [17] relates to Micrococcus luteus. Briefly: Antimicrobial activity against Micrococcus luteus at 300 ug/disc. As to conditions: read-out: IZ. Format: functional. A digest of the protocol: as §1
Assay [18] concerns Candida. In words: Antimicrobial activity against Candida sp. IMUR720 at 300 ug/disc. Format: functional. As to conditions: read-out: IZ. The essentials:
as §1

For assay [19], the system named is Mycolicibacterium smegmatis. In words: Antimicrobial activity against Mycobacterium smegmatis at 300 ug/disc. Format: functional. As to conditions: read-out: IZ. The essentials:
as §1

For assay [20], the system named is Klebsiella pneumoniae. In words: Antimicrobial activity against Klebsiella pneumoniae at 300 ug/disc. The following applies: read-out: IZ. Format: functional. The essentials: as §1
Assay [21] relates to Mycobacterium tuberculosis. In words: Antimicrobial activity against Mycobacterium tuberculosis at 300 ug/disc. As to conditions: read-out: IZ. It is filed as functional. A digest of the protocol:
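Agar disc diffusion: paper discs loaded with compound placed on agar plates seeded with a standardised microbial suspension. DMSO-only discs served as negative control. Chloramphenicol and rifampicin (bacteria) or nistatin (fungi) gave reference zones. Read-out was mean zone of inhibition diameter (mm). Each experiment was run three times and repeated if results differed.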

Assay [22] deals with Candida. In words: Antimicrobial activity against Candida sp. IMUR1224 at 300 ug/disc. It is filed as functional. The following applies: read-out: IZ. The essentials: as §1
Assay [23] concerns Candida. In words: Antimicrobial activity against Candida sp. IMUR4249. It is filed as functional. The essentials: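 Tube dilution MIC, run on compounds with a disc-diffusion zone of at least 18 mm. The DMSO stock (1 mg/mL) was serially diluted to 10–220 µg/mL final in medium, and strains were inoculated at 10^8/mL. Media were tryptic soy or nutrient agar for bacteria and Sabouraud liquid for fungi, incubated 24–48 h at 37 °C (bacteria) or 30 °C (fungi). MIC is the lowest concentration giving clear tubes.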

Assay [24] deals with Mycobacterium tuberculosis. Briefly: Antimicrobial activity against Mycobacterium tuberculosis. Format: functional.

On to `COc1cc(/C=N/N=C2\SC(CC(=O)O)C(=O)N2c2ccccc2)cc(OC)c1OC` (centres undefined), for which the zone of inhibition at 300 µg/disc in [1] was 15 mm; in assay [3] it was less than 7 mm; in assay [4], 10 mm; in [6], less than 7 mm; in [10], less than 7 mm; in [13], less than 7 mm. In addition, the zone of inhibition at 300 µg/disc in [14] was less than 7 mm; in [16], 19 mm; in assay [17] it was 25 mm; in [18] it was less than 7 mm; in [19], less than 7 mm; in [20] it was less than 7 mm. The zone of inhibition at 300 µg/disc in assay [21] and in [22] was less than 7 mm each time. In addition, the results for the 50% inhibitory concentration (IC50) in [2], in assay [5] and in [15] were 500 µM, 2000 µM and 1000 µM, respectively. Besides, the Activity in assay [7] is on record as 7.2%; in [8] it was 15.63%; in assay [9] it was 0%; in assay [11], 55.57%; in [12] it was 14.33%.
In the case of `O=C(O)CC1S/C(=N\N=C\c2ccccc2F)N(c2ccccc2)C1=O` (centres undefined), the zone of inhibition at 300 µg/disc was 20 mm in assay [1]; 7 mm in [3]; 7 mm in assay [4]; less than 7 mm in assay [6]; less than 7 mm in [10]; less than 7 mm in assay [13]. Moreover, the zone of inhibition at 300 µg/disc in [14] is 16 mm; in assay [16] it was 15 mm; in [17], 25 mm; in [18], less than 7 mm; in assay [19], 13 mm; in assay [20], less than 7 mm. Further, the zone of inhibition at 300 µg/disc in assay [21] was 14 mm; in [22], less than 7 mm. Also, the IC50 in assay [2] was determined as 1000 µM; in assay [5] it was 2000 µM; in [15] it was 2000 µM. Also, the Activity is recorded as 0% in [7]; 0% in assay [8]; 0% in assay [9]; 70.79% in [11]; 16.14% in [12]. Besides, the MFC in [23] was 70 µg/mL (≈ 188 µM). Moreover, in assay [23], 80 µg/mL (≈ 215 µM) was the least that counted as inhibitory (MIC).
On to `COc1cccc(/C=N/N=C2\SC(CC(=O)O)C(=O)N2c2ccccc2)c1` (centres undefined), for which the zone of inhibition at 300 µg/disc was 18 mm in assay [1]; less than 7 mm in assay [3]; less than 7 mm in assay [4]; 14 mm in [6]; less than 7 mm in [10]; less than 7 mm in assay [13]. The zone of inhibition at 300 µg/disc is 11 mm in assay [14]; 9 mm in [16]; 22 mm in [17]; less than 7 mm in [18]; less than 7 mm in [19]; less than 7 mm in [20]. In addition, the zone of inhibition at 300 µg/disc in assay [21] and in assay [22] was less than 7 mm throughout. The IC50 in assay [2] was determined as 100 µM; in assay [5] it was 5000 µM; in assay [15] it was 3000 µM. The Activity in assay [7] stood at 4.16%; in assay [8], 7.3%; in assay [9], 0%; in [11] it was 34.16%; in assay [12], 28.71%. The molecule also had an MFC in assay [23] of 70 µg/mL (≈ 183 µM). In [23], this molecule showed a minimum inhibitory concentration (MIC) of 80 µg/mL (≈ 209 µM).
Take `O=C(O)CC1S/C(=N\N=C\c2ccc(Cl)cc2Cl)N(c2ccccc2)C1=O` (centres undefined): the zone of inhibition at 300 µg/disc in [1] is 14 mm; in assay [3], 12 mm; in assay [4], 7 mm; in assay [6] it was 10 mm; in assay [10] it was less than 7 mm; in [13], less than 7 mm. The zone of inhibition at 300 µg/disc in assay [14] is 15 mm; in [16], 17 mm; in assay [17] it was 20 mm; in assay [18] it was less than 7 mm; in assay [19] it was 16 mm; in assay [20] it was less than 7 mm. The zone of inhibition at 300 µg/disc is 22 mm in assay [21] and less than 7 mm in assay [22]. Besides, the IC50 in assay [2] amounted to 1000 µM; in [5], 2000 µM; in [15], 1500 µM. The Activity was 0% in assay [7]; 19.05% in assay [8]; 0% in assay [9]; 63.23% in assay [11]; 18.08% in assay [12]. For the same molecule, the MBC in assay [24] was 60 µg/mL (≈ 142 µM). In assay [24], the MIC came to 70 µg/mL (≈ 166 µM).

Source of the values: ChEMBL document CHEMBL1140759, “Synthesis, anti-Toxoplasma gondii and antimicrobial activities of benzaldehyde 4-phenyl-3-thiosemicarbazones and 2-[(phenylmethylene)hydrazono]-4-oxo-3-phenyl-5-thiazolidineacetic acids” (Bioorg Med Chem, 2008).
